Source: PubChem (several laboratories)
Most compounds without a hit are left out; they make up all but 1.8% or so of the library.
HTRA1 inh = HTRA1 serine protease inhibitors, primary screen, biochemical, fluorescence polarization, HTS | Q92743 | recombinant HTRA1, FP-rhodamine activity-based probe | 340,000 tested, 0.5% active | AID 504803, 2011 | inhibition, % at 5.96 µM; in the data active means inhibition above about 36%
TCR-CD3 inh = inhibitors of human TCR-CD3 interaction, primary screen, biochemical, fluorescence, TAMRA-labeled TCR probe | inhibition, % at 9.4 µM | 360,000 tested, 0.37% active; in the data active means inhibition above about 19%;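 further: recombinant mutant TCR 2C K166C tagged with TAMRA read by polarization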
ARNT-TACC3 inh = disruptors of ARNT/TACC3 protein interaction, primary screen, biochemical, AlphaScreen, single concentration | Transforming acidic coiled-coil-containing protein 3 (Homo sapiens), Q9Y6A5 | AlphaScreen His-ARNT PAS-B/GST-TACC3 binding, luminescence; TACC3 fragment carries E629A point mutation | inhibition, % at 9.99 µM | 390,000 tested, 0.66% active | AID 623870, 2012;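 active means mean inhibition of replicates at least 50% and at least half of replicates each reaching 50%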
SIAE inh = human SIAE inhibitors, primary screen, biochemical, fluorescence polarization, FP-Rh probe, 1536-well HTS | inhibition, % at 9.66 µM | AID 1053197, 2014 | Sialate O-acetylesterase (Homo sapiens), Q9HAT2 | 370,000 tested, 0.69% active | SIAE FP-Rh probe binding;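 active means inhibition above a cutoff: mean of compounds within the control limits plus 3 SD of those, cut at about 17% in these data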
ABHD4 inh = ABHD4 inhibitors, primary screen, biochemical, fluorescence polarization, mouse; (Lyso)-N-acylphosphatidylethanolamine lipase (Mus musculus), Q8VD66; purified mABHD4, FP-Rh probe fluorescence polarization; inhibition, % at 8.92 µM; 370,000 tested, 0.54% active;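 active means inhibition exceeding the mean over every tested compound plus 3 SD, cut at about 30% in these data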
Target sequence (Q8VD66 whole entry, looked up): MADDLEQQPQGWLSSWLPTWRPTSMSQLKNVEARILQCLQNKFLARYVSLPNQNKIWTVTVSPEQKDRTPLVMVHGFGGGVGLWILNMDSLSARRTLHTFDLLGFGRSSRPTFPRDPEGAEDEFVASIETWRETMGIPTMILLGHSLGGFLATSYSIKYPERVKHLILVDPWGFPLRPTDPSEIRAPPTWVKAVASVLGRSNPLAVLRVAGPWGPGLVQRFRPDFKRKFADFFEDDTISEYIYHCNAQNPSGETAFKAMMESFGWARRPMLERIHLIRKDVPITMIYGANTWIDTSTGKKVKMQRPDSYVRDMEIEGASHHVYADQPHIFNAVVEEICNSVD
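system = mouse ABHD4 enzyme, wild type | medium = HEPES pH 7.0, NaCl, Pluronic buffer | also added = FP-Rh probe | incubation = Enzyme–compound pre-incubation 45 min, then probe 60 min, both 25 °C | technique = fluorescence polarization, excitation 525 nm, emission 598 nm, BODIPY TMR filters | controls = S159A mutant high control, sample median low control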
SIAE confirm = human SIAE inhibitors, retest, confirmation, biochemical, fluorescence polarization, FP-Rh probe, triplicate; 2,300 tested, 13% active; SIAE FP-Rh activity-based probe; shares compounds with SIAE inh; inhibition, % at 9.66 µM; AID 1117263, 2014;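 active means mean inhibition of the replicates above the hit cutoff set in the primary screen, cut at about 17% in these data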;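 further: inhibitors lower polarization as more probe stays unbound to SIAE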
Of the large screens only hits and unclear results are named; the others gave an inactive call (follow-up assays come after a bar, where shown).

COc1cc(OC)c(NC(=O)c2ccccc2F)cc1Cl	none
O=C(O)CC1NC(=S)N(c2ccccc2)C1=O (configuration not stated)	none
CC1CCN(C(=O)c2[nH]cnc2C(=O)N[C@@H](CCCCNC(=O)OC(C)(C)C)C(=O)OC(C)(C)C)CC1	SIAE inh 22 | SIAE confirm inactive
Cc1[nH]c2ccccc2c1C(Nc1nccs1)c1ccncc1 (configuration not stated)	none
CC(C)NC(=O)Nc1ccc2c(c1)CC(=O)N([C@H](C)CO)C[C@H](C)[C@H](CN(C)Cc1ccc(Cl)c(Cl)c1)O2	none (no result: HTRA1 inh, TCR-CD3 inh, SIAE inh, ABHD4 inh)
CCNC(=O)Nc1ccc2c(c1)C(=O)N(C)[C@H]1CC[C@H](CC(=O)NCC3CCCCC3)O[C@H]1CO2	none (no result: HTRA1 inh, TCR-CD3 inh, SIAE inh, ABHD4 inh)
CN(C(=O)c1ccc(N2CCOCC2)c([N+](=O)[O-])c1)C1CCCCC1	SIAE inh 17 | SIAE confirm inactive
COc1ccc(CNC(=O)C[C@@H]2CC[C@H]3[C@@H](COc4ccc(NC(C)=O)cc4C(=O)N3C)O2)cc1	none (no result: HTRA1 inh, TCR-CD3 inh, SIAE inh, ABHD4 inh)
COc1ccc(N2CCN(C(=O)CSc3nnnn3C3CC3)CC2)cc1	SIAE inh 19 | SIAE confirm inactive
O=C(COC(=O)c1cc(Cl)ccc1O)NCCC1=CCCCC1	SIAE inh 17 | SIAE confirm inactive
Cc1nn(-c2cccc(C(F)(F)F)c2)c(Cl)c1/C=N/Nc1cccc(C(=O)O)c1	SIAE inh 26 | SIAE confirm inactive
CC(C)(C)C(=O)COC(=O)c1c2c(nc3ccccc13)CCC2	none
O=C(NCc1cccs1)c1cccc(Nc2nc3ccc(Br)cc3[nH]2)c1	SIAE inh 43 | SIAE confirm 22
CCCOn1nnnc1-c1ccccc1	SIAE inh 18 | SIAE confirm inactive
Cc1cc(S(=O)(=O)c2ccc([N+](=O)[O-])cn2)ccc1Br	SIAE inh 24 | SIAE confirm inactive
NCCCCCNC(=O)[C@@H]1C[C@@H]2C(=O)N[C@@H](Cc3ccccc3)C(=O)N2[C@@H]1c1ccc(O)cc1	none (no result: HTRA1 inh, TCR-CD3 inh, SIAE inh, ABHD4 inh)
CN(Cc1cccs1)C(=O)c1ccc(S(=O)(=O)N2CCCCC2)cc1	none
C[C@H](CO)N1C[C@H](C)[C@@H](CN(C)C(=O)c2ccc(F)cc2)Oc2ncc(-c3ccc(F)cc3)cc2C1=O	none (no result: HTRA1 inh, TCR-CD3 inh, SIAE inh, ABHD4 inh)
C[C@@H]1CN([C@@H](C)CO)C(=O)c2cccc(NS(=O)(=O)c3ccccc3)c2O[C@@H]1CN(C)C(=O)Nc1ccc(C(F)(F)F)cc1	none (no result: HTRA1 inh, TCR-CD3 inh, SIAE inh, ABHD4 inh)
COc1ccccc1CN1CCNC(=O)C1CC(=O)NCCCn1cccn1 (configuration not stated)	SIAE inh 40 | SIAE confirm inactive
CC(C)NC(=O)N(C)C[C@H]1Oc2ccc(NS(C)(=O)=O)cc2C(=O)N([C@@H](C)CO)C[C@H]1C	none (no result: HTRA1 inh, TCR-CD3 inh, SIAE inh, ABHD4 inh)
C/C(=N\NC(=O)C1COc2ccccc2O1)c1ccc(C)o1 (configuration not stated)	none
CCc1nnc(NC(=O)CSc2nc3c([nH]c4ccccc43)c(=O)n2CCOC)s1	SIAE inh 18 | SIAE confirm inactive
Cc1ccc(S(=O)(=O)Nc2ccc3c(c2)nc(CCN2CCN(c4ccccn4)CC2)n3C)cc1	SIAE inh 19 | SIAE confirm inactive
c1coc(C2=Nc3cccc4cccc(c34)N2)c1	SIAE inh 23 (no result: ARNT-TACC3 inh) | SIAE confirm inactive
